The text below walks through data of ChEMBL document CHEMBL1157934, “Sugar-based peptidomimetics as potential inhibitors of the vascular endothelium growth factor binding to neuropilin-1” (Bioorg Med Chem, 2010).

A word on the pIC50: it is −log10 of the IC50, conventionally taken in molar units. For orientation: inhibition means the share of the control response that was lost under treatment.

pIC50: −log10 of the molar value. Calls of active or inactive are those of the source. The rule behind the calls is not given here. Residues, ends and D or L forms follow the SMILES beside them. *: point of attachment. X1 = O=C(c1ccc(-c2c3nc(c(-c4ccccc4)c4ccc([nH]4)c(-c4ccccc4)c4nc(c(-c5ccccc5)c5ccc2[nH]5)C=C4)CC3)cc1)*; Ahx = NCCCCCC(=O)O

T1 sequence (O14786 whole entry): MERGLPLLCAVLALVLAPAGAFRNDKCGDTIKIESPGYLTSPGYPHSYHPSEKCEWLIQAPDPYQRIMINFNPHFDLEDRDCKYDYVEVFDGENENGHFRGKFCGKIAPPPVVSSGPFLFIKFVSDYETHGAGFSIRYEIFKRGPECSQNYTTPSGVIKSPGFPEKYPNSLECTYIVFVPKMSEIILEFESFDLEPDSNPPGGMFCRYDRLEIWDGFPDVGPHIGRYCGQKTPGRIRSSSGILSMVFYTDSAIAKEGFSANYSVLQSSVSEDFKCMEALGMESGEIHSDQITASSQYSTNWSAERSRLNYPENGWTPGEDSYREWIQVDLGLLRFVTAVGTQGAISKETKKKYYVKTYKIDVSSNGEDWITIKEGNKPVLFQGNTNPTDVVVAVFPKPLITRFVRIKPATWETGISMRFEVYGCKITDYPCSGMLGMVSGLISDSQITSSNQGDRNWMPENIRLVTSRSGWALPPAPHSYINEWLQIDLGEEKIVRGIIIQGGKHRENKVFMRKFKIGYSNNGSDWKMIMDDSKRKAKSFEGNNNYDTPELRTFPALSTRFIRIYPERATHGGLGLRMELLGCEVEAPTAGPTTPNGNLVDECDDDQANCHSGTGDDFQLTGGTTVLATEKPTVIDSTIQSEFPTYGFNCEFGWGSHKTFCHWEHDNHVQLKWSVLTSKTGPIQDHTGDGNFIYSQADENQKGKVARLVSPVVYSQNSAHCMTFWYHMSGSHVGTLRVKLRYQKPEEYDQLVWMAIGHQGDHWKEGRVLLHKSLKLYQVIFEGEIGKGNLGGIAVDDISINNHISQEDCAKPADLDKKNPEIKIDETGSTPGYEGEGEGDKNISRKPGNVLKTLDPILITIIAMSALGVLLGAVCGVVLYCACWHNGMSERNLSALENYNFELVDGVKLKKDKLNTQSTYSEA

One assay has as its target T1, Neuropilin-1 (Homo sapiens, UniProt O14786). Nature of the assay: Displacement of biotinylated VEGF165 from recombinant NRP1 after 2 hrs by competitive binding assay. The procedure, abridged: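 Plates coated overnight at room temperature with recombinant chimeric NRP-1 in PBS, then blocked with PBS/0.5% BSA for 1 h at 37 °C. Biotinylated VEGF165 (5 ng/mL; 110 pM), with heparin present, competed with increasing competitor concentrations for 2 h at room temperature. Bound label was detected with streptavidin-HRP, 20 min at room temperature, then stopped and read at 450 nm. IC50 was derived by the median effect method.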
Consider `CC(C)C[C@H](NC(=O)[C@H](Cc1c[nH]c2ccccc12)NC(=O)[C@@H](NC(=O)[C@H](C)NC(=O)CCCCCNC(=O)c1ccc(-c2c3nc(c(-c4ccccc4)c4ccc([nH]4)c(-c4ccccc4)c4nc(c(-c5ccccc5)c5ccc2[nH]5)C=C4)CC3)cc1)[C@@H](C)O)C(=O)N1CCC[C@H]1C(=O)N1CCC[C@H]1C(=O)N[C@@H](CCCNC(=N)N)C(=O)O` ({X1-Ahx}-ATWLPPR-OH), for which the pIC50 was 3.77.

For `CC1(C)O[C@@H]2[C@H](O1)[C@H](CN(CCNC(=N)N)C(=N)N)O[C@@H]2CC(=O)NCCc1c[nH]c2ccccc12`, the pIC50 was 4.04.

The target in the next assay is T1, Neuropilin-1. Nature of the assay: Inhibition of VEGF binding to NRP1 expressed in CHO cells. It is filed as cell-based.
For H-ATWLPPR-OH, the negative-log IC50 (pIC50) was 4.72.

The target of the next assay is T1, Neuropilin-1. Nature of the assay: Inhibition of biotinylated VEGF165 binding to recombinant NRP1 at 100 uM after 2 hrs by competitive binding assay. In outline: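 NRP-1-coated wells were blocked with PBS/0.5% BSA for 1 h at 37 °C. Biotinylated VEGF165 was added with competitor at 100 µM for 2 h at room temperature, then washed. Detection used streptavidin-HRP, 20 min at room temperature, stop solution and OD at 450 nm. Results are absorbance relative to blocking-buffer-only wells, three wells per condition.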
Turning to `CC1(C)O[C@@H]2[C@H](O1)[C@H](CNCCNC(=O)OCc1ccccc1)O[C@@H]2CC(=O)NCCc1c[nH]c2ccccc12`, the inhibition entry is “Active”.

`CC1(C)O[C@@H]2[C@H](O1)[C@H](CN[C@@H](CCCNC(=N)N)C(=O)O)O[C@@H]2CC(=O)NCCc1c[nH]c2ccccc12`: the inhibition entry is “Active”.

Consider `CC(=O)O[C@H](C)CNC(=O)C[C@H]1O[C@@H](CNCc2ccncc2)[C@H]2OC(C)(C)O[C@H]21`, for which the inhibition entry is “Active”.

Regarding `CC1(C)O[C@@H]2[C@H](O1)[C@H](CNCCN)O[C@@H]2CC(=O)NCCc1c[nH]c2ccccc12`, the inhibition entry is “Active”.

On to H-ATWLPPR-OH, for which the inhibition entry is “Active”.

`COC(=O)[C@H](CCCNC(=N)N)NC[C@@H]1O[C@H](CC(=O)NC[C@@H](C)OC(C)=O)[C@@H]2OC(C)(C)O[C@@H]21`: the inhibition entry is “Active”.

In the case of `CC1(C)O[C@@H]2[C@H](O1)[C@H](CNCCNc1ccccn1)O[C@@H]2CC(=O)NCCc1c[nH]c2ccccc12`, the inhibition entry was “Active”.

On to `CC1(C)O[C@@H]2[C@H](O1)[C@H](CN1CCN(C(=N)N)C1=O)O[C@@H]2CC(=O)NCCc1c[nH]c2ccccc12`, for which the inhibition result is “Active”.

Consider `CC1(C)O[C@@H]2[C@H](O1)[C@H](CNCCNC(=N)N)O[C@@H]2CC(=O)NCCc1c[nH]c2ccccc12`, for which the inhibition result was “Active”.

Regarding `CC1(C)O[C@@H]2[C@H](O1)[C@H](CNCc1nc3ccccc3[nH]1)O[C@@H]2CC(=O)NCCc1c[nH]c2ccccc12`, the inhibition entry was “Active”.

Regarding `C[C@@H](O)CNC(=O)C[C@H]1O[C@@H](CNCCc2nc3ccccc3[nH]2)[C@H]2OC(C)(C)O[C@H]21`, the inhibition result was “Active”.

For the molecule `CC1(C)O[C@@H]2[C@H](O1)[C@H](CNCc1ccccc1)O[C@@H]2CC(=O)NCCc1c[nH]c2ccccc12`, the inhibition result is “Active”.

On to `CC(=O)O[C@H](C)CNC(=O)C[C@H]1O[C@@H](CNCCNC(=N)N)[C@H]2OC(C)(C)O[C@H]21`, for which the inhibition entry is “Active”.

As to `C[C@@H](O)CNC(=O)C[C@H]1O[C@@H](CN[C@@H](CCCNC(=N)N)C(=O)O)[C@H]2OC(C)(C)O[C@H]21`, the inhibition result is “Active”.

On to `CC(C)(C)OC(=O)/N=C(/NC(=O)OC(C)(C)C)N1CCN(C[C@@H]2O[C@H](CC(=O)NCCc3c[nH]c4ccccc34)[C@@H]3OC(C)(C)O[C@@H]32)C1=O`, for which the inhibition result was “Active”.

Turning to `CC1(C)O[C@@H]2[C@H](O1)[C@H](CNCc1ccncc1)O[C@@H]2CC(=O)NCCc1c[nH]c2ccccc12`, the inhibition entry was “Active”.

For the molecule `COC(=O)[C@H](CCCNC(=N)N)NC[C@@H]1O[C@H](CC(=O)NCCc2c[nH]c3ccccc23)[C@@H]2OC(C)(C)O[C@@H]21`, the inhibition entry was “Active”.

Regarding `C[C@@H](O)CNC(=O)C[C@H]1O[C@@H](CNCc2ccncc2)[C@H]2OC(C)(C)O[C@H]21`, the inhibition entry is “Active”.

In the case of `CC(=O)O[C@H](C)CNC(=O)C[C@H]1O[C@@H](CNCCNc2ccccn2)[C@H]2OC(C)(C)O[C@H]21`, the inhibition entry was “Active”.

`CC(C)C[C@H](NC(=O)[C@H](Cc1c[nH]c2ccccc12)NC(=O)[C@@H](NC(=O)[C@H](C)NC(=O)CCCCCNC(=O)c1ccc(-c2c3nc(c(-c4ccccc4)c4ccc([nH]4)c(-c4ccccc4)c4nc(c(-c5ccccc5)c5ccc2[nH]5)C=C4)CC3)cc1)[C@@H](C)O)C(=O)N1CCC[C@H]1C(=O)N1CCC[C@H]1C(=O)N[C@@H](CCCNC(=N)N)C(=O)O` ({X1-Ahx}-ATWLPPR-OH): the inhibition result was “Active”.

Turning to `CC1(C)O[C@@H]2[C@H](O1)[C@H](CNCCc1nc3ccccc3[nH]1)O[C@@H]2CC(=O)NCCc1c[nH]c2ccccc12`, the inhibition result was “Active”.

Take `CC(=O)O[C@H](C)CNC(=O)C[C@H]1O[C@@H](CNCc2nc3ccccc3[nH]2)[C@H]2OC(C)(C)O[C@H]21`: the inhibition result is “Active”.

As for `C[C@@H](O)CNC(=O)C[C@H]1O[C@@H](CNCCNc2ccccn2)[C@H]2OC(C)(C)O[C@H]21`, the inhibition result is “Active”.

`CC1(C)O[C@@H]2[C@H](O1)[C@H](CNCCNc1ncccn1)O[C@@H]2CC(=O)NCCc1c[nH]c2ccccc12`: the inhibition result was “Active”.

For `CC1(C)O[C@@H]2[C@H](O1)[C@H](CN(CCNC(=N)N)C(=N)N)O[C@@H]2CC(=O)NCCc1c[nH]c2ccccc12`, the inhibition was 65%.

Turning to `CC(=O)O[C@H](C)CNC(=O)C[C@H]1O[C@@H](CNCCNC(=O)OCc2ccccc2)[C@H]2OC(C)(C)O[C@H]21`, the inhibition entry was “Active”.

Consider `C[C@@H](O)CNC(=O)C[C@H]1O[C@@H](CNCc2ccccc2)[C@H]2OC(C)(C)O[C@H]21`, for which the inhibition entry was “Active”.

Take `CC(=O)O[C@H](C)CNC(=O)C[C@H]1O[C@@H](CNCCN)[C@H]2OC(C)(C)O[C@H]21`: the inhibition result is “Active”.

For `CC1(C)O[C@@H]2[C@H](O1)[C@H](CN(CCN/C(=N/C(=O)OCc1ccccc1)NC(=O)OCc1ccccc1)/C(=N/C(=O)OCc1ccccc1)NC(=O)OCc1ccccc1)O[C@@H]2CC(=O)NCCc1c[nH]c2ccccc12`, the inhibition entry is “Active”.

Regarding `C[C@@H](O)CNC(=O)C[C@H]1O[C@@H](CNCc2nc3ccccc3[nH]2)[C@H]2OC(C)(C)O[C@H]21`, the inhibition entry is “Active”.

For `CC(=O)O[C@H](C)CNC(=O)C[C@H]1O[C@@H](CN(CCN/C(=N/C(=O)OCc2ccccc2)NC(=O)OCc2ccccc2)/C(=N/C(=O)OCc2ccccc2)NC(=O)OCc2ccccc2)[C@H]2OC(C)(C)O[C@H]21`, the inhibition result was “Active”.

For the molecule `CC(=O)O[C@H](C)CNC(=O)C[C@H]1O[C@@H](CNCCN/C(=N\C(=O)OC(C)(C)C)NC(=O)OC(C)(C)C)[C@H]2OC(C)(C)O[C@H]21`, the inhibition result was “Active”.

For the molecule `CC(=O)O[C@H](C)CNC(=O)C[C@H]1O[C@@H](CNCCc2nc3ccccc3[nH]2)[C@H]2OC(C)(C)O[C@H]21`, the inhibition entry is “Active”.

Take `C[C@@H](O)CNC(=O)C[C@H]1O[C@@H](CN(CCNC(=N)N)C(=N)N)[C@H]2OC(C)(C)O[C@H]21`: the inhibition result is “Active”.

`CC(C)(C)OC(=O)/N=C(\NCCNC[C@@H]1O[C@H](CC(=O)NCCc2c[nH]c3ccccc23)[C@@H]2OC(C)(C)O[C@@H]21)NC(=O)OC(C)(C)C`: the inhibition entry is “Active”.
